Assay [1] has as its target T1, Lipoprotein lipase (Bos taurus) (UniProt P11151).
T1 sequence (whole entry): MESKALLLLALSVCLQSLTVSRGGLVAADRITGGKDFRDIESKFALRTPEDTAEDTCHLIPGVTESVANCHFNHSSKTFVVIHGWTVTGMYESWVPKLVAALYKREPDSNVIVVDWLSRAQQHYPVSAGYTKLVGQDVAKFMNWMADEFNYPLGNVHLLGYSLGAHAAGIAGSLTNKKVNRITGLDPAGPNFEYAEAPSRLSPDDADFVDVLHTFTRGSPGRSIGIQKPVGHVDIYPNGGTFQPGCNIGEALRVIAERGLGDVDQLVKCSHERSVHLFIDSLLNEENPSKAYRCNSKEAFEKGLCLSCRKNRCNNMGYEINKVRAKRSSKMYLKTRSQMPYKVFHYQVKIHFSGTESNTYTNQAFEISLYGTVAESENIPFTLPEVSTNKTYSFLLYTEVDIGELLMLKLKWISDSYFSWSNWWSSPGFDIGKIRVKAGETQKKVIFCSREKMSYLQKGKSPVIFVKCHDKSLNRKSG
The assay is described as follows: Induction of bovine LPL stabilization using intralipid as substrate at 6.25 uM preincubated for 10 mins with human recombinant ANGPTL4 followed by substrate addition measured after 45 mins relative to control. In outline:
(§1)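 Compound in DMSO in buffer (50 mM potassium phosphate pH 7.4, 0.15 M NaCl, 0.01% Triton X-100), with human ANGPTL4 N-terminal fragment (aa 26-184, 75 nM final) and bovine LPL (15 nM final). Preincubated 10 min at 25 °C with shaking. Stopped after 45 min with 2.5% Triton X-100, and NEFA measured enzymatically. Activity normalised between DMSO+LPL+ANGPTL4 (0%) and DMSO+LPL (100%).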

The target of assay [2] is T1, Lipoprotein lipase (Bos taurus). Put plainly: Induction of bovine LPL stabilization using intralipid as substrate at 3.12 uM preincubated for 10 mins with human recombinant ANGPTL4 followed by substrate addition measured after 45 mins relative to control. In outline:
as §1

For assay [3] the target is unchanged. Put plainly: Induction of bovine LPL stabilization using intralipid as substrate at 12.5 uM preincubated for 10 mins with human recombinant ANGPTL4 followed by substrate addition measured after 45 mins relative to control. The procedure, abridged: as §1
For assay [4] the target is unchanged. Put plainly: Induction of bovine LPL stabilization using intralipid as substrate at 25 uM preincubated for 10 mins with human recombinant ANGPTL4 followed by substrate addition measured after 45 mins relative to control. The procedure, abridged: as §1

32 molecules from ChEMBL document CHEMBL3745639, “Structure-activity relationships for lipoprotein lipase agonists that lower plasma triglycerides in vivo” (Eur J Med Chem, 2015) can be followed below.

SMILES strings stand for the structures. Calls of active or inactive are those of the source. Unless noted, no cut-off for these calls is given here.

For `O=C(O)c1ccc2c(c1)C(=O)N(c1ccc(NCc3cccnc3)c(C(=O)NCc3cccnc3)c1)C2=O`, the outcome in assay [1], in assay [2], in assay [3] and in assay [4] was inactive.

With `Cc1ccc(NC(=O)c2cc(Nc3ccc(C)cc3)cc(N3C(=O)c4ccc(C(=O)O)cc4C3=O)c2)cc1`, the Activity in assay [1] was determined as 5%; in assay [3], 7%; in assay [4], 24.6%. Moreover, the outcome in assay [2] was inactive.

Turning to `O=C(O)c1ccc2c(c1)C(=O)N(c1ccc(N3CCCCC3)c(C(=O)NCc3cccnc3)c1)C2=O`, the result in assay [1], in assay [2], in assay [3] and in assay [4] was inactive.

`O=C(O)c1ccc2c(c1)C(=O)N(c1ccc(N3CCCCC3)c(C(=O)NCc3ccccc3)c1)C2=O`: the result in assay [1], in assay [2], in assay [3] and in assay [4] was inactive.

Consider `Cc1ccc(NC(=O)c2cc(N3C(=O)c4ccc(C#N)cc4C3=O)ccc2N2CCCCC2)cc1`, for which the result in assay [1], in assay [2], in assay [3] and in assay [4] was inactive.

For the molecule `COc1ccc(N2C(=O)c3ccc(C(=O)O)cc3C2=O)cc1C(=O)Nc1ccc(C)cc1`, the outcome in assay [1], in assay [2], in assay [3] and in assay [4] was inactive.

For the molecule `Cc1ccc(NC(=O)c2cc(Cl)cc(N3C(=O)c4ccc(C(=O)O)cc4C3=O)c2)cc1`, the outcome in assay [1], in assay [2], in assay [3] and in assay [4] was inactive.

Turning to `CCCNc1ccc(N2C(=O)c3ccc(C(=O)O)cc3C2=O)cc1C(=O)Nc1ccc(C)cc1`, the outcome in assay [1] and in assay [2] was inactive. The Activity stood at 6.2% in assay [3] and 39.7% in assay [4].

For `Cc1ccc(NC(=O)c2cc(N3C(=O)c4ccc(C(=O)O)cc4C3=O)ccc2N2CCCCC2)cc1F`, the result in assay [1] and in assay [2] was inactive. Moreover, the Activity in assay [3] is 53.3%; in assay [4], 72.1%.

For `Cc1ccc(NC(=O)c2cc(N3C(=O)c4ccc(C(=O)O)cc4C3=O)ccc2Nc2ccccc2)cc1`, the Activity came to 57.2% in assay [1], 80.1% in assay [3] and 94.4% in assay [4]. Further, the outcome in assay [2] was inactive.

With `CCCCCCNC(=O)c1cc(N2C(=O)c3ccc(C(=O)O)cc3C2=O)ccc1NCCCCCC`, the Activity is 19.3% in assay [1], 4% in assay [2], 31.8% in assay [3] and 67.8% in assay [4].

Turning to `COC(=O)c1ccc2c(c1)C(=O)N(c1ccc(N3CCCCC3)c(C(=O)Nc3ccc(C)cc3)c1)C2=O`, the outcome in assay [1], in assay [2], in assay [3] and in assay [4] was inactive.

As for `Cc1ccc(NC(=O)c2cc(N3C(=O)c4ccc(C(=O)O)cc4C3=O)ccc2N2CCN(C)CC2)cc1`, the outcome in assay [1], in assay [2], in assay [3] and in assay [4] was inactive.

With `Cc1ccc(NC(=O)c2cc(Nc3ccccc3)cc(N3C(=O)c4ccc(C(=O)O)cc4C3=O)c2)cc1`, the Activity in assay [1] was 4.2%; in assay [3], 73.1%; in assay [4] it was 89.4%. The outcome in assay [2] was inactive.

On to `O=C(O)c1ccc2c(c1)C(=O)N(c1ccc(N3CCCCC3)c(C(=O)Nc3ccccc3-c3ccccc3)c1)C2=O`, for which the Activity in assay [1] was 60.1%; in assay [3] it was 63.3%; in assay [4], 68.5%. Also, in assay [2], the outcome was inactive.

For the molecule `CC(C)c1ccc(NC(=O)c2cc(N3C(=O)c4ccc(C(=O)O)cc4C3=O)ccc2N2CCCCC2)cc1`, the values for the Activity in assay [1], in assay [3] and in assay [4] were 55.6%, 71% and 53.1%, respectively. Further, the result in assay [2] was inactive.

For the molecule `Cc1ccc(NC(=O)c2cc(N3C(=O)c4ccc(C(=O)O)cc4C3=O)ccc2Br)cc1`, the outcome in assay [1], in assay [2], in assay [3] and in assay [4] was inactive.

Take `Cc1ccc(NC(=O)c2cc(N3C(=O)c4ccc(C(=O)O)cc4C3=O)ccc2N2CCCCC2)cc1Cl`: the figures for the Activity in assay [1], in assay [3] and in assay [4] were 66.8%, 73% and 69.8%, respectively. The result in assay [2] was inactive.

Turning to `Cc1ccc(NC(=O)c2ccc(N3CCCCC3)cc2N2C(=O)c3ccc(C(=O)O)cc3C2=O)cc1`, the result in assay [1], in assay [2] and in assay [3] was inactive. Besides, the Activity in assay [4] was 96.7%.

For the molecule `Cc1ccc(NC(=O)c2ccc(N3C(=O)c4ccc(C(=O)O)cc4C3=O)cc2N2CCCCC2)cc1`, the outcome in assay [1], in assay [2] and in assay [3] was inactive. In assay [4], the Activity was 14.1%.

For `Cc1ccc(NC(=O)c2cc(N3C(=O)c4ccc(C(=O)O)cc4C3=O)ccc2Cl)cc1`, the outcome in assay [1], in assay [2], in assay [3] and in assay [4] was inactive.

In the case of `O=C(O)c1ccc2c(c1)C(=O)N(c1ccc(N3CCCCC3)c(C(=O)Nc3ccc(C(F)(F)F)cc3)c1)C2=O`, the result in assay [1] and in assay [2] was inactive. Further, the values for the Activity in assay [3] and in assay [4] were 54.6% and 81.6%, respectively.

Take `CCCCCCNc1ccc(N2C(=O)c3ccc(C(=O)O)cc3C2=O)cc1C(=O)Nc1ccc(C)cc1`: the Activity came to 60.6% in assay [1], 47.1% in assay [3] and 67.2% in assay [4]. The outcome in assay [2] was inactive.

On to `Cc1ccc(NC(=O)c2cccc(N3CCCCC3)c2N2C(=O)c3ccc(C(=O)O)cc3C2=O)cc1`, for which the result in assay [1], in assay [2] and in assay [3] was inactive. Moreover, the Activity in assay [4] amounted to 7.3%.

With `Cc1ccc(NC(=O)c2cc(N3C(=O)c4ccc(C(N)=O)cc4C3=O)ccc2N2CCCCC2)cc1`, the result in assay [1], in assay [2] and in assay [3] was inactive. For the same molecule, the Activity in assay [4] amounted to 3.5%.

Turning to `COCCOCCOc1ccc(N2C(=O)c3ccc(C(=O)O)cc3C2=O)cc1C(=O)Nc1ccc(C)cc1`, the result in assay [1], in assay [2], in assay [3] and in assay [4] was inactive.

Turning to `CCc1ccc(NC(=O)c2cc(N3C(=O)c4ccc(C(=O)O)cc4C3=O)ccc2N2CCCCC2)cc1`, the values for the Activity in assay [1], in assay [3] and in assay [4] were 32.4%, 36.5% and 47%, respectively. Also, the outcome in assay [2] was inactive.

For the molecule `O=C(O)c1ccc2c(c1)C(=O)N(c1ccc(N3CCCCC3)c(C(=O)Nc3ccccc3)c1)C2=O`, the outcome in assay [1], in assay [2] and in assay [3] was inactive. The Activity in assay [4] is 57%.

Consider `O=C(O)c1ccc2c(c1)C(=O)N(c1ccc(Cl)c(C(=O)NCc3cccnc3)c1)C2=O`, for which the outcome in assay [1], in assay [2], in assay [3] and in assay [4] was inactive.

On to `CCc1ccc(NC(=O)c2cc(N3C(=O)c4ccc(C(=O)O)cc4C3=O)ccc2Nc2ccccc2)cc1`, for which the values for the Activity in assay [1], in assay [3] and in assay [4] were 37.6%, 60.3% and 60%, respectively. Further, in assay [2], the result was inactive.

Take `CC(C)c1ccc(NC(=O)c2cc(N3C(=O)c4ccc(C(=O)O)cc4C3=O)ccc2Nc2ccccc2)cc1`: the Activity turned out to be 44.1% in assay [1], 59.1% in assay [3] and 52.5% in assay [4]. In addition, the outcome in assay [2] was inactive.

`CCN(CC)c1ccc(N2C(=O)c3ccc(C(=O)O)cc3C2=O)cc1C(=O)Nc1ccc(C)cc1`: the outcome in assay [1], in assay [2] and in assay [3] was inactive. Moreover, in assay [4], the Activity is 49.5%.
